In ChEMBL document CHEMBL1137388, “A novel class of potent nonglycosidic and nonpeptidic pan-selectin inhibitors” (2006):
Active and inactive are the calls of the source. The calls are words filed in the database; no cut-off is given here.

What was measured:
[1] = biological target: T1, L-selectin (Homo sapiens) (UniProt P14151); assay: Inhibition of sLex binding to L-selectin at 500 uM relative to control by glyco-ELISA assay
T1 sequence (whole entry): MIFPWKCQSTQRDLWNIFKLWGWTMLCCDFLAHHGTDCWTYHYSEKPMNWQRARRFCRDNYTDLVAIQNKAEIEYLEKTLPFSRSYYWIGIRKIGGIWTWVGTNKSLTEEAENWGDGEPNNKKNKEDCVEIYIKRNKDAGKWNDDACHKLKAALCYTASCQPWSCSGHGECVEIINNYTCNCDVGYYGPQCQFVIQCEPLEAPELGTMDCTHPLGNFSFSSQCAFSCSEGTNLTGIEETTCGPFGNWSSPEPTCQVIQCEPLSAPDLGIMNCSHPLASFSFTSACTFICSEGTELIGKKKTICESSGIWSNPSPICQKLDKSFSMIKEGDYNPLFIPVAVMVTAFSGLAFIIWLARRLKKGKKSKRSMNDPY
Procedure, shortened: (§1)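 Cell-free competitive binding assay. The named selectin is immobilized on microtiter plates, and compound plus sLex-tyrosine sulfate on biotinylated polyacrylamide are added. After incubation, bound ligand is detected by streptavidin-peroxidase, OD 414 nm, with empty-plate absorbance subtracted. Wells coated only with sLex define 0%; EDTA (blocks Ca2+-dependent binding) defines 100% inhibition.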

[2] = biological target: T2, P-selectin (Homo sapiens) (UniProt P16109); assay: Inhibition of sLex binding to P-selectin at 500 uM relative to control by glyco-ELISA assay; procedure, shortened: as §1
T2 sequence (whole entry): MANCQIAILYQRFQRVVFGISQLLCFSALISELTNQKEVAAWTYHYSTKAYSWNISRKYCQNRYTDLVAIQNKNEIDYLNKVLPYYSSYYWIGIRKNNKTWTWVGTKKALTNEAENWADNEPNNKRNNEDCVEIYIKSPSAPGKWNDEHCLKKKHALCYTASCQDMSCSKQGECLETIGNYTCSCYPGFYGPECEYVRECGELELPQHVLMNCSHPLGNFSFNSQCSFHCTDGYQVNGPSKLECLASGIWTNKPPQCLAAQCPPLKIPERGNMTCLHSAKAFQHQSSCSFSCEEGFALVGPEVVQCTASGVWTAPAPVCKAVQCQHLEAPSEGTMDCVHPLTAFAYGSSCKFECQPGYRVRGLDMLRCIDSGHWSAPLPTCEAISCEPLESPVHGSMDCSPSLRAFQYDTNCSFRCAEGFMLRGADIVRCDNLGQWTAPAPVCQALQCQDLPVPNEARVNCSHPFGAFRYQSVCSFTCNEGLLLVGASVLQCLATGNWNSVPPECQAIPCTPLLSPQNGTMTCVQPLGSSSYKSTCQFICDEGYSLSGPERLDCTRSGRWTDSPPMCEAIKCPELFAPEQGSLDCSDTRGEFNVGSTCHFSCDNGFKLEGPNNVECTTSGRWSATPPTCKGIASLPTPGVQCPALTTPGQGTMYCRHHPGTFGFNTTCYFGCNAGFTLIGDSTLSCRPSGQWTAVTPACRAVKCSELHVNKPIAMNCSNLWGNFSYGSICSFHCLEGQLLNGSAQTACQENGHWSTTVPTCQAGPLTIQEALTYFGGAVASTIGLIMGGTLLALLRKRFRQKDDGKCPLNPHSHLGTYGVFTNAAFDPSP

[3] = Inhibition of MM6 cell adhesion to BAEC at 100 uM relative to control by static assay; assay type: functional
Procedure, shortened: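 BAEC monolayers (passage 1-3, 7 days after seeding) stimulated with 20 ng/mL TNFα for 4 or 16 h, test agent in DMSO or vehicle for 20 min at 37 °C/5% CO2. After washing, leukocytes added at 1 × 10^6 cells/mL for 30 min at 37 °C. Non-adherent cells washed off, adherent cells counted microscopically. TNFα-stimulated adhesion set to 100%. Single concentration, 100 µM.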

[4] = biological target: T3, E-selectin (Homo sapiens) (UniProt P16581); assay: Inhibition of sLex binding to E-selectin at 100 uM relative to control by glyco-ELISA assay; procedure, shortened: as §1
T3 sequence (whole entry): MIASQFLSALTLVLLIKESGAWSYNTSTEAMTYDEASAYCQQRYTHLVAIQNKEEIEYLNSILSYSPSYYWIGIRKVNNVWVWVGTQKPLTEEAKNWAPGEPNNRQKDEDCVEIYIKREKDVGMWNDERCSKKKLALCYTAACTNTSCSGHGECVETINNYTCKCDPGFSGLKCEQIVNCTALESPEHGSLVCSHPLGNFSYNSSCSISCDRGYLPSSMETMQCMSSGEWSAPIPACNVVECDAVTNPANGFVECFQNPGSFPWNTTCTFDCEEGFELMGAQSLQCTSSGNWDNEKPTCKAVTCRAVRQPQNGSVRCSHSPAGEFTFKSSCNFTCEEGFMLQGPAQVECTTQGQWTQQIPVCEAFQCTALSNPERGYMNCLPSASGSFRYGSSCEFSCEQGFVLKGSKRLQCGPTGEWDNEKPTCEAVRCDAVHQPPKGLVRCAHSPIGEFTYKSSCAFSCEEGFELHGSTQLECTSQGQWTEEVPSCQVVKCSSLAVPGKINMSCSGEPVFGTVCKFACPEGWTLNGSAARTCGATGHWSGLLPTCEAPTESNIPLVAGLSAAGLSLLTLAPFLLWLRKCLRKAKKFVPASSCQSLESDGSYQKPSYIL

AEC = assay: Viability of BAEC by Roche-XTT assay relative to control; assay type: functional, Bos taurus; parameters: concentration or dose not given beside the values
Procedure, shortened: (§2)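 XTT assay: metabolically active cells convert yellow tetrazolium XTT to orange formazan. Untreated control viability set to 100%. Cells were BAEC or MM6 as named in each line; MM6 tested at 100 µM.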

[5] = Viability in ATP-lite assay relative to control; assay type: functional; parameters: concentration or dose not given beside the values
[6] = biological target: T1, L-selectin (Homo sapiens); assay: Inhibition of sLex binding to L-selectin at 100 uM relative to control by glyco-ELISA assay; procedure, shortened: as §1
MONO-MAC-6 [7] = assay: Viability of MM6 cells at 100 uM by Roche-XTT assay relative to control; assay type: functional, Homo sapiens; procedure, shortened: as §2
Mus musculus [8] = assay: Reduction in proteose peptone-induced PMN extravasation in C57BL/J mouse peritonitis model at 50 mg/kg, ip; assay type: functional; parameters: scale not given: the % may be the effect or the level left; details: route intraperitoneal
Procedure, shortened: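 Male C57BL/6 mice received 100 µL of a 50 mg/mL compound suspension in corn oil ip, or vehicle, then 1 h later 3 mL of 3% proteose peptone ip. Peritoneal leukocytes were lavaged at 6 h with cold HBSS/5 mM EDTA and stained with PE-conjugated anti-PMN, MOMA-2 and anti-CD2 antibodies. Cells were classified by scatter and fluorescence. Mean ± SEM, n = 4.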

[9] = biological target: T2, P-selectin (Homo sapiens); assay: Inhibition of sLex binding to P-selectin at 100 uM relative to control by glyco-ELISA assay; procedure, shortened: as §1
MONO-MAC-6 [10] = assay: Viability of MM6 cells at 50 uM by Roche-XTT assay relative to control; assay type: functional, Homo sapiens
Mus musculus [11] = assay: Reduction in proteose peptone-induced PMN extravasation in C57BL/J mouse peritonitis model at 100 mg/kg; assay type: functional, organism-based; parameters: dose 100 mg/kg
[12] = biological target: T3, E-selectin (Homo sapiens); assay: Inhibition of sLex binding to E-selectin at 500 uM relative to control by glyco-ELISA assay; procedure, shortened: as §1

inhibition [1] [%]	inhibition [2] [%]	inhibition [4] [%]	SMILES	inhibition at 100 µM [3] [%]	Activity (AEC) [%]	Activity [5] [%]	Activity (MONO-MAC-6 [7]) [%]	also measured
50	34	–	CCCCCCCCCCOc1cc(OCCCCCCCCCC)cc(OCCCCCCO/N=C(/c2ccc(C(=O)O)cc2)c2cccc(C(=O)O)c2)c1	100	–	–	–	–
6	12	5	O=C(O)c1ccc(N(C(=O)CCCCCBr)c2ccc(C(=O)O)cc2)cc1	4	–	–	–	–
5	19	–	O=C(O)c1ccc(N(C(=O)CCCCCBr)c2cccc(C(=O)O)c2)cc1	2	75	–	–	–
82	81	94	CCCCCCCCCCOc1cc(OCCCCCCCCCC)cc(OCCCCCCN(c2ccc(C(=O)O)cc2)c2ccc(C(=O)O)cc2)c1	107	102	77	112	inhibition [6]: 41%; Activity (Mus musculus [8]): 44%; inhibition [9]: 35%
5	2	2	CCCCCCCCCCOc1cc(OCCCCCCCCCC)cc(OCCCCCCON=C(c2ccc(Cl)cc2)c2ccc(Cl)cc2)c1	24	–	–	–	–
–	–	–	CCCCCCCCCCOc1cccc(OCCCCCCON=C(c2ccc(C(=O)O)cc2)c2ccc(C(=O)O)cc2)c1	67	40	–	–	Activity (MONO-MAC-6 [10]): 12%
103	103	42	CCCCCCCCCCOc1cccc(OCCCCCC(=O)N(Cc2ccc(C(=O)O)cc2)c2cccc(C(=O)O)c2)c1	70	20	4	101	–
6	2	–	CCCCCCCCCCOc1cc(OCCCCCCCCCC)cc(OCCCCCCON=C(c2ccc(C(=O)O)cc2)c2ccc(C(=O)O)cc2)c1	90	110	–	84	–
92	95	43	CCCCCCCCCCOc1cc(OCCCCCCCCCC)cc(OCCCCCC(=O)N(Cc2ccc(C(=O)O)cc2)c2cccc(C(=O)O)c2)c1	82	46	0	11	–
53	58	–	CCCCCCCCCCOc1cc(OCCCCCCCCCC)cc(OCCCCCC(=O)N(c2ccc(C(=O)O)cc2)c2cccc(C(=O)O)c2)c1	–	–	–	–	–
–	–	–	CC(=O)N[C@H]1[C@H]([C@H](O)[C@H](O)CO)O[C@@](O[C@H]2[C@@H](O)[C@@H](CO)O[C@@H](O[C@@H]([C@H](O[C@@H]3O[C@@H](C)[C@@H](O)[C@@H](O)[C@@H]3O)[C@H](C=O)NC(C)=O)[C@H](O)CO)[C@@H]2O)(C(=O)O)C[C@@H]1O [SIALYL LEWIS X]	41	–	–	–	Activity (Mus musculus [11]): inactive
50	49	–	CCCCCCCCCCOc1cc(OCCCCCCCCCC)cc(OCCCCCC(=O)N(Cc2ccc(C(=O)O)cc2)c2ccc(C(=O)O)cc2)c1	56	36	–	–	–
26	27	–	CCCCCCCCCCOc1cc(OCCCCCCCCCC)cc(OCCCCCC(=O)N(Cc2ccc(C(=O)OC)cc2)c2ccc(C(=O)OC)cc2)c1	26	–	–	–	–
75	78	65	CCCCCCCCCCOc1cccc(OCCCCCC(=O)N(Cc2ccc(C(=O)OC)cc2)c2ccc(C(=O)OC)cc2)c1	26	–	68	80	–
–	–	–	CCCCCCCCCCOc1cccc(OCCCCCC(=O)N(Cc2ccc(C(=O)O)cc2)c2ccc(C(=O)O)cc2)c1	93	100	–	–	–
–	–	–	CCCCCCCCCCOc1cc(OCCCCCCCCCC)cc(OCCCCCCN(Cc2ccc(C(=O)OC)cc2)c2ccc(C(=O)OC)cc2)c1	61	111	–	5	–
95	90	–	CCCCCCCCCCOc1cc(OCCCCCCCCCC)cc(OCCCCCC(=O)N(c2ccc(C(=O)OC)cc2)c2ccc(C(=O)OC)c(C(=O)OC)c2)c1	115	90	58	50	inhibition [12]: 73%
16	16	–	CCCCCCCCCCOc1cc(OCCCCCCCCCC)cc(OCCCCCC(=O)N(c2ccc(C(=O)OC)cc2)c2ccc(C(=O)OC)cc2)c1	10	–	–	–	inhibition [12]: 5%
86	79	18	CCCCCCCCCCOc1cccc(OCCCCCC(=O)N(Cc2ccc(C(=O)OC)cc2)c2cccc(C(=O)OC)c2)c1	45	99	62	98	–
–	–	–	CCCCCCCCCCOc1cc(OCCCCCCCCCC)cc(OCCCCCCN(Cc2ccc(C(=O)O)cc2)c2ccc(C(=O)O)cc2)c1	100	–	–	10	–
